# Screening results: PubChem BioAssay, Broad Institute
# Hits are enriched below; roughly 5.9% of the tested compounds scored in any of these assays.
# KDM4C inh – inhibitors of human demethylase GASC-1 KDM4C. Q9H3R0. GST-KDM4C 2-372, H3K9me3 peptide, LANCE TR-FRET. inhibition, % at 12.5 µM. actives 0.15% (n = 96,000). AID 720574;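 active = mean replicate inhibition above about 25%, with at least 55% of replicates also reaching it, limit read from the data, passing the limit was not always enough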
# Target sequence (Q9H3R0 2-372 limits assumed): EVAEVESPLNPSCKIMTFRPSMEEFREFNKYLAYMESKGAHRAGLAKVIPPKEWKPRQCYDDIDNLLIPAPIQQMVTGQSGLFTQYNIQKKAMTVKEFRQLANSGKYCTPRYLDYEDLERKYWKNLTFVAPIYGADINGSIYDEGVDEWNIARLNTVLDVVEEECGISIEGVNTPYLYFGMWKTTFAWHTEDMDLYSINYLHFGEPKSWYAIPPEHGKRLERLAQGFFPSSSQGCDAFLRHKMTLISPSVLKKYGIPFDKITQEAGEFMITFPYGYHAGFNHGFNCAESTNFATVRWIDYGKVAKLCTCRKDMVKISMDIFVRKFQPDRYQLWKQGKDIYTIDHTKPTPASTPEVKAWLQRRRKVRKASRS
#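 Material: GST-tagged GASC-1 (JMJD2C) catalytic fragment, aa 2-372. Input: enzyme final amount 10 nM. Medium: HEPES buffer, pH 7.5, plus ascorbate. Reagent: H3K9me3 peptide substrate, Fe(II), 2-oxoglutarate. Doses: single dose. Times: reaction 30 min RT, detection step 1 h RT. Measured by: LANCE TR-FRET. Evaluation: Fall in 671/618 emission ratio as inhibition.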
# Tcruzi prolif – blocks T. cruzi growth in NIH3T3 culture; actives 5.9% (n = 77,000); T. cruzi beta-gal in NIH3T3, GalScreen luminescence, 90 h; inhibition, % at 8.34 µM;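 active = mean inhibition above about 93%, with at least 55% of replicates each passing it, limit read from the data, passing the limit was not always enough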
# Pf Dd2 inh – blocks growth of Plasmodium falciparum Dd2 parasites | P. falciparum Dd2 growth, SYBR Green, 72 h; hits give low values | activity change, % at 10 µM | actives 2.3% (n = 94,000); in the data active = activity change below about -80%
# IDH1 mut inh – blocks human IDH1 R132H reductase activity. diaphorase/resazurin fluorescence, 60 min. actives 0.18% (n = 70,000). O75874. inhibition, % at 10 µM. AID 624101; in the data active = inhibition above about 34%;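 note: 0% = DMSO and 100% = no enzyme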
# * marks the source's active call; other numbers are inactive results; ? = inconclusive; / = not tested or not shown; ! = repeats disagree.
SMILES,KDM4C inh,Tcruzi prolif,Pf Dd2 inh,IDH1 mut inh
C[C@@H]1CN([C@H](C)CO)C(=O)c2cc(NC(=O)Nc3ccccc3)ccc2O[C@@H](C)CCCCO[C@@H]1CN(C)S(=O)(=O)c1ccc(Cl)cc1,0.0,38.5,-86.4*,2.5
COc1ccccc1CNC(=O)C[C@H]1CC[C@@H]2[C@H](COC[C@@H](O)CN2Cc2ccccc2)O1,0.2,/,-1.8,/
COc1ccc(C#Cc2cnc3c(c2)C(=O)N([C@H](C)CO)C[C@H](C)[C@H](CN(C)S(=O)(=O)c2cccs2)O3)cc1OC,-2.6,76.9,-84.5*!,-0.1
CCCN1[C@@H]2c3ccc(C4=CCCCC4)c(=O)n3C[C@H]1[C@H](CO)[C@H]2C(=O)NCCc1ccncc1,0.2,/,-6.0,/
C[C@H](CO)N1C[C@H](C)[C@H](CN(C)C(=O)Nc2ccc(F)cc2)Oc2c(NC(=O)CCCCCC(=O)Nc3ccccc3N)cccc2C1=O,-0.8,/,-77.6,0.3
COCc1nc2ccccc2n1CCOc1ccc(Cl)cc1,/,/,/,-0.7
Cc1noc(C)c1S(=O)(=O)Nc1ccc2c(c1)C(=O)N([C@@H](C)CO)C[C@@H](C)[C@H](CN(C)S(=O)(=O)c1ccc(F)cc1)O2,-0.7,9.1,-84.8*,/
C[C@@H]1CN([C@H](C)CO)C(=O)c2c(c3ccccc3n2C)-c2ccccc2CO[C@@H]1CN(C)S(=O)(=O)c1ccc(C(F)(F)F)cc1,-1.4,/,-86.4*,/
COc1ccc(CN(C)C[C@H]2OCCCC[C@@H](C)Oc3ccc(NC(=O)Nc4ccc(C(F)(F)F)cc4)cc3C(=O)N([C@@H](C)CO)C[C@H]2C)cc1,/,56.4,-87.5*,/
COc1cccc(C#Cc2ccc([C@@H]3[C@@H](CO)N4C(=O)CN(C(=O)c5ccccc5)C[C@@H]34)cc2)c1,-2.3,/,-90.6*,/
CN(C)CC#Cc1cccc(-c2nc(C(=O)N[C@@H]3CCN(Cc4ccccc4)C3)cc3c2[C@H](CCO)N(S(=O)C(C)(C)C)C3)c1 (some centres not stated),/,/,-85.3*,/
N#Cc1ccc(-c2ccc([C@@H]3[C@@H]4CN(S(=O)(=O)Cc5ccccc5)C[C@H]3N4)cc2)cc1,-0.4,/,-86.0*,/
N#C[C@H]1[C@@H](c2ccc(C3=CCCCC3)cc2)[C@@H](CO)N1C(=O)c1cccc(F)c1,5.3,60.6,-30.9,-0.8
COc1ccc2c3c([nH]c2c1)[C@H](CO)N(Cc1cc(F)ccc1F)CC31CCN(C(C)=O)CC1,-2.2,/,-90.3*,/
Cc1ccc(S(=O)(=O)Nc2ccc3c(c2)C(=O)N([C@@H](C)CO)C[C@H](C)[C@H](CN(C)C(=O)Nc2cccc4ccccc24)OCCCC[C@@H](C)O3)cc1,-1.7,68.5,?,/
COc1ccc(S(=O)(=O)N(C)C[C@H]2Oc3cc(C#CC4CCCC4)ccc3S(=O)(=O)N([C@@H](C)CO)C[C@H]2C)cc1,-1.0,46.6,-74.8,-0.1
Cc1ccccc1S(=O)(=O)N1[C@H](CO)[C@@H](c2ccc(C#CC3CCCCC3)cc2)[C@@H]1C#N,-3.4,89.5,-83.1*,/
COc1ccc(-c2nnc(SCCCN3C(=O)c4cccc5cccc(c45)C3=O)n2C)cc1OC,/,/,/,-1.2
Cc1noc(C)c1NC(=O)N(C)C[C@@H]1Oc2c(NC(=O)CCCCCC(=O)Nc3ccccc3N)cccc2C(=O)N([C@@H](C)CO)C[C@@H]1C,0.5,/,30.5,0.4
C[C@@H]1CCCCO[C@H](CN(C)C(=O)Nc2ccc(C(F)(F)F)cc2)[C@@H](C)CN([C@H](C)CO)C(=O)c2cc(NC(=O)Nc3ccc4c(c3)OCO4)ccc2O1,/,107.3*,-38.0,/
Cc1ccc(S(=O)(=O)Nc2ccc3c(c2)C(=O)N([C@@H](C)CO)C[C@H](C)[C@H](CN(C)Cc2ccc4c(c2)OCO4)OCCCC[C@@H](C)O3)cc1,-0.5,31.0,-69.9,/
C[C@H]1CN([C@@H](C)CO)C(=O)Cc2cc(NC(=O)Cc3ccccc3)ccc2O[C@H]1CN(C)Cc1ccc(C(=O)Nc2ccccc2N)cc1,0.1,/,-86.5*,0.9
C[C@H]1CN([C@@H](C)CO)S(=O)(=O)c2ccc(C#Cc3ccccc3)cc2O[C@H]1CN(C)C(=O)C1CC1,-1.1,74.3,-88.0*,0.0
COc1ccccc1-c1ccc([C@@H]2[C@@H](C#N)N(C(=O)CN(C)C)[C@H]2CO)cc1,0.8,57.9,1.4,/
COCC(=O)N1CC[C@@H]2[C@H]1c1cc(C#Cc3ccc(OC)cc3)ccc1N[C@@H]2CO,-1.0,42.1,-18.4,/
SMILES,KDM4C inh,Tcruzi prolif,Pf Dd2 inh,IDH1 mut inh
CC(C)CNc1nc(SCC(N)=O)nc(N2CCOCC2)n1,/,/,/,-0.1
COc1ccc(S(=O)(=O)N(C)C[C@H]2OCc3ccccc3-c3c(n(C)c4ccccc34)C(=O)N([C@@H](C)CO)C[C@H]2C)cc1,-1.1,83.2,-82.7*,-0.1
CO[C@H]1CN(C)C(=O)c2cc(NC(C)=O)ccc2OC[C@@H](C)N(C(=O)CC2CC2)C[C@H]1C,37.9*,8.5,-12.1,84.7*
CCN(C[C@H]1N[C@H](CO)[C@H]1c1ccc(C2=CCCC2)cc1)C(=O)c1cccnc1,1.0,-12.7,10.2,/
CC(/C=C/C(=O)NO)=C\c1cccc(OCc2ccc(-c3ccncc3)cc2)c1,/,/,/,0.3
COc1ccc(-c2ccccc2[C@H]2[C@@H](C#N)N(C(=O)C3CCCCC3)[C@H]2CO)cc1,-0.5,/,-92.7*,/
CC(=O)Nc1cccc(NC(=O)c2cc(-c3ccccn3)nc3ccc(Br)cc23)c1,/,/,/,0.1
C[C@@H]1CN([C@@H](C)CO)S(=O)(=O)c2ccc(C#CCN(C)C)cc2O[C@@H]1CN(C)Cc1ccc2c(c1)OCO2,2.7,84.9,-54.1,-0.5
O=C(CCC1COc2ccccc2O1)Nc1ncc(C(F)(F)F)cc1Cl (configuration not stated),/,/,/,2.0
CCN1CCN(C(=S)c2cc(I)c(OCC(=O)Nc3cccc(C)c3)c(OC)c2)CC1,/,/,/,-0.6
Cc1ccc(S(=O)(=O)N(C)C[C@H]2OCCCC[C@H](C)Oc3ccc(NC(=O)NC4CCCCC4)cc3C(=O)N([C@@H](C)CO)C[C@H]2C)cc1,-0.5,24.9,-86.1*,/
COc1ccc(C#Cc2ccc3c(c2)[C@H]2[C@H](CCN2C(=O)c2ccccn2)[C@@H](CO)N3)cc1,-2.5,/,-91.4*,/
C[C@@H]1CN([C@H](C)CO)C(=O)c2cccc(NC(=O)Nc3ccc4c(c3)OCO4)c2O[C@@H]1CN(C)Cc1ccc(Cl)c(Cl)c1,-0.3,111.8,-22.1,/
c1cncc(-c2ccc(C3[C@@H]4CN(Cc5nccs5)C[C@H]3N4)cc2)c1 (some centres not stated),1.8,/,-87.6*!,/
COc1ccc(S(=O)(=O)N(C)C[C@H]2OCCCC[C@H](C)Oc3ccc(NC(=O)c4ccccc4)cc3C(=O)N([C@@H](C)CO)C[C@H]2C)cc1,-2.5,59.0,-84.8*,0.2
C[C@@H]1CCCCO[C@H](CN(C)C(=O)Nc2ccc(C(F)(F)F)cc2)[C@@H](C)CN([C@H](C)CO)C(=O)c2cc(NC(=O)Nc3cccc4ccccc34)ccc2O1,-1.2,42.8,-82.1*,5.1
